Measurements published in article PMC3076632 (Journal of medicinal chemistry, 2011).

How the values were obtained:
Format in all cases: cell-based
[1] = test system: CD11b in the granulocytic population in whole human blood; assay: CD11b flow cytometric assay in whole human blood; conditions: ex vivo whole human blood, granulocytes, 1 hour at 37°C, flow cytometry
Outline: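 Fresh anticoagulated whole human blood was incubated with graded dilutions of test compound for 1 h at 37°C, with saline negative controls. Samples were chilled on ice for 15 min, then stained with anti-CD11b/Mac-1 antibody for 30 min on ice so that only surface CD11b was labelled. Erythrocytes were lysed and leukocytes fixed in one step in pre-warmed lyse/fix buffer, then washed twice (200 g, 5 min). Single-colour PE flow cytometry, 20,000 gated events.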

human Nod1 = biological target: T1, human Nod1 (Homo sapiens, UniProt Q9Y239); assay: NF-κB induction in HEK-Blue cells; conditions: for Nod1-agonistic activity (in words): primary screen, NF-κB induction
T1 sequence (Q9Y239 1-953): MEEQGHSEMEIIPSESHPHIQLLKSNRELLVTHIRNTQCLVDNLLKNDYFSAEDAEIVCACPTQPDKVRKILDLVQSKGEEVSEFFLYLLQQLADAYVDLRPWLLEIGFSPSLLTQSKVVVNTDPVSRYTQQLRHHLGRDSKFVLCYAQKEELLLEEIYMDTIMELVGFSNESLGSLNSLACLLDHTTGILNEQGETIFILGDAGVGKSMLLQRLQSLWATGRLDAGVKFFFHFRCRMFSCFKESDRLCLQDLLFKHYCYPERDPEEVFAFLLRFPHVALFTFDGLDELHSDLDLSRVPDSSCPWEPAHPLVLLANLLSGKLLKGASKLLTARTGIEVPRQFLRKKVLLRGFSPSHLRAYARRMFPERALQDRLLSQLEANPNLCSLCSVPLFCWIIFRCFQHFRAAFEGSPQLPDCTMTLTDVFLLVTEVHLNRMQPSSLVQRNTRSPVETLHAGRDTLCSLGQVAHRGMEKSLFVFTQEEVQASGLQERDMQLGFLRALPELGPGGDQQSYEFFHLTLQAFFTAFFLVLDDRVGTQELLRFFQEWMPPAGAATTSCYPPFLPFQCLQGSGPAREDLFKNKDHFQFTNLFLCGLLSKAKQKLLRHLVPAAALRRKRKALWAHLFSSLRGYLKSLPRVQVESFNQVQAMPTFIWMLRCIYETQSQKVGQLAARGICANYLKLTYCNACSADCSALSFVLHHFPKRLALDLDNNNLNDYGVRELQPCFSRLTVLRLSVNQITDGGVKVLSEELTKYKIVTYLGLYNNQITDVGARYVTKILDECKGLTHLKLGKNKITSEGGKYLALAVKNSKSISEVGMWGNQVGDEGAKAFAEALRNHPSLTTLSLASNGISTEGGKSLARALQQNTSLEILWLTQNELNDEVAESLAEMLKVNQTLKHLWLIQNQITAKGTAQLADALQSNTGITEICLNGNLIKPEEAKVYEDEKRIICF
Outline: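 HEK-Blue cells stably express secreted alkaline phosphatase (sAP) under NF-κB/AP-1 promoters. Cells were grown to confluency, then exposed to graded concentrations of test compound. Extracellular sAP in the supernatant, taken as proportional to Nod1-mediated NF-κB induction, was measured spectrophotometrically at 620 nm with an alkaline phosphatase-specific chromogen in the detection medium.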

[2] = test system: p38 MAPK in the granulocytic population in whole human blood; assay: Phosflow flow cytometric assay for p38MAPK in whole human blood; conditions: ex vivo whole human blood, granulocytes, 15 minutes at 37°C, flow cytometry
Outline: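 Heparinised fresh whole human blood was exposed to graded concentrations of test compound in saline for 15 min at 37°C. One-step erythrocyte lysis and leukocyte fixation, wash (500 g, 8 min), permeabilisation in ice-cold methanol for 30 min, two PBS washes. Staining for 60 min with PE-anti-phospho-p38 (pT180/pY182) mAb or matched PE mouse IgG1κ isotype control. Single-colour PE flow cytometry, 20,000 gated events.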

Human PBMCs = assay: Transcriptomal profiling; conditions: 20 μg/mL
Outline: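 PBMCs from fresh heparinised human blood were stimulated with test compound at 20 μg/mL for 2 h; total RNA was extracted from treated and negative-control samples. 4 μg RNA per sample was hybridised to U133 plus 2.0 arrays. Chips passed QC (5′/3′ ratio < 3.0), were scaled to target intensity 500 and normalised, with absent-call genes filtered. Differential expression was defined as ≥2-fold change versus negative control.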

| SMILES | CD11b upregulation (in words) [1] | p38 MAPK upregulation (in words) [2] | Nod1-agonistic activity (in words) (human Nod1) | other results |
| --- | --- | --- | --- | --- |
| CCCCCCCCCCCC(=O)N[C@H](CCC(=O)NC(CCCC(N)C(=O)O)C(=O)O)C(=O)O (stereo partly drawn) [Compound 16, 2-Amino-6-((R)-4-carboxy-4-dodecanamidobutanamido) heptanedioic acid] | upregulated in a dose-dependent manner | upregulated in a dose-dependent manner | – | EC50 (human Nod1): ~0.03 nM |
| CCCCCCCCCCCCN(CCCCCCCCCCCC)[C@H](CCC(=O)NC(CCCC(N)C(=O)O)C(=O)O)C(=O)O (stereo partly drawn) [Compound 27, 2-Amino-6-((R)-4-carboxy-4-(didodecylamino)butanamido) heptanedioic acid] | more potent than 16 | more potent than 16 | – | pathway analysis of induced gene transcripts (in words) (Human PBMCs; IPA pathway analysis): activation of pathways involving signaling mediated by Triggering Receptor Expressed on Myeloid Cells 1; Fold change IL1B (interleukin 1, beta), up (Human PBMCs; probe set 39402_at, two hours, up): 4.45 fold; Fold change IL1RN (interleukin 1 receptor antagonist), up (Human PBMCs; probe set 212659_s_at, two hours, up): 8.19 fold; Fold change IL1RN (interleukin 1 receptor antagonist), up (Human PBMCs; probe set 216243_s_at, two hours, up): 7.54 fold; Fold change IL1RN (interleukin 1 receptor antagonist), up (Human PBMCs; probe set 216244_at, two hours, up): 8.27 fold |
| CCCCCCCCCCCC(=O)N[C@H](CCC(=O)NC(CCCCC(=O)O)C(=O)O)C(=O)O (stereo partly drawn) [Compound 67, 2-((R)-4-carboxy-4-dodecanamidobutanamido)heptanedioic acid] | – | – | abrogation of activity | – |
| CCCCCCCCCCCC(=O)N[C@H](CCC(=O)NCCCCCN)C(=O)O [Compound 69, (R)-5-((5-Aminopentyl)amino)-2-dodecanamido-5-oxopentanoic acid] | – | – | abrogation of activity | – |
| CCCCCCCCCCCC(=O)N[C@H](CCC(=O)N[C@H](CCCCN)C(=O)O)C(=O)O [Compound 73, (R)-6-Amino-2-((R)-4-carboxy-4-dodecanamidobutanamido) hexanoic acid] | – | – | bereft of any activity | – |
| N[C@H](CCC(=O)N[C@H](CCC[C@H](N)C(=O)O)C(=O)O)C(=O)O [γ-glutamyl-meso-diaminopimelic acid, reference compound] | inactive | inactive | inactive | – |
